Source: ChEMBL document CHEMBL4118098, “Discovery of DS28120313 as a potent orally active hepcidin production inhibitor: Design and optimization of novel 4,6-disubstituted indazole derivatives” (Bioorg Med Chem Lett, 2017)
The source made the active and inactive calls. The calls are words filed in the database; no cut-off is given here.

Key:
[1] = biological target: Serine/threonine-protein kinase PAK 2 (Homo sapiens) (UniProt Q13177); experiment: Inhibition of PAK2 (unknown origin) at 0.45 uM relative to control
[2] = biological target: Aurora kinase C (Homo sapiens) (UniProt Q9UQB9); experiment: Inhibition of AurC (unknown origin) at 0.45 uM relative to control
[3] = biological target: Casein kinase I isoform gamma-3 (Homo sapiens) (UniProt Q9Y6M4); experiment: Inhibition of CK1-gamma3 (unknown origin) at 0.19 uM relative to control
[4] = biological target: Mitogen-activated protein kinase kinase kinase kinase 2 (Homo sapiens) (UniProt Q12851); experiment: Inhibition of GCK (unknown origin) at 0.19 uM relative to control
Homo sapiens = species on record: Homo sapiens; experiment: Inhibition of PKA (unknown origin) at 0.19 uM relative to control
[5] = biological target: Tyrosine-protein kinase SYK (Homo sapiens) (UniProt P43405); experiment: Inhibition of SYK (unknown origin) at 0.19 uM relative to control
[6] = biological target: Ephrin type-A receptor 4 (Homo sapiens) (UniProt P54764); experiment: Inhibition of EPHA4 (unknown origin) at 0.19 uM relative to control
[7] = biological target: Serine/threonine-protein kinase BRSK2 (Homo sapiens) (UniProt Q8IWQ3); experiment: Inhibition of BRSK2 (unknown origin) at 0.19 uM relative to control
[8] = biological target: Serine/threonine-protein kinase pim-1 (Homo sapiens) (UniProt P11309); experiment: Inhibition of PIM1 (unknown origin) at 0.19 uM relative to control
[9] = biological target: Ephrin type-B receptor 1 (Homo sapiens) (UniProt P54762); experiment: Inhibition of EPHB1 (unknown origin) at 0.19 uM relative to control
[10] = biological target: T1, cGMP-dependent protein kinase 1 (Homo sapiens) (UniProt Q13976); experiment: Inhibition of PKG-alpha (unknown origin) at 0.19 uM relative to control
T1 sequence (whole entry): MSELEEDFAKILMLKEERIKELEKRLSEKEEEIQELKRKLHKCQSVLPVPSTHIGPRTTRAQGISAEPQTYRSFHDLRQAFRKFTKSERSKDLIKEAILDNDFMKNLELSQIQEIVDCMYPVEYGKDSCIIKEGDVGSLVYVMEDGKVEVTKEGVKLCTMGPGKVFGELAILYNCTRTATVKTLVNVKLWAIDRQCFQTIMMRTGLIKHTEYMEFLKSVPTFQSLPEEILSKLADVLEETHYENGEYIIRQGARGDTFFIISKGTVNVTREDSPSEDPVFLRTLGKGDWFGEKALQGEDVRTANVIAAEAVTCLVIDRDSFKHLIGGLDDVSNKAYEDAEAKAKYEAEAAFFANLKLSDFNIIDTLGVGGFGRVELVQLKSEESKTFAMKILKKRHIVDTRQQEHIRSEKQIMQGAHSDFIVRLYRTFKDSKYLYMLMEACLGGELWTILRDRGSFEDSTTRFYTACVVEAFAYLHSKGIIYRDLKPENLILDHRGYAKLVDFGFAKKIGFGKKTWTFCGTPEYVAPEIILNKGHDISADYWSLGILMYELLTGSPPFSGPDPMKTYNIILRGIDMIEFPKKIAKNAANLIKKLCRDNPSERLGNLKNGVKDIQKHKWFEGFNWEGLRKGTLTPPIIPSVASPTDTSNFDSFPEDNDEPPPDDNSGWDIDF

[11] = biological target: Calcium/calmodulin-dependent protein kinase type 1 (Homo sapiens) (UniProt Q14012); experiment: Inhibition of CaMK1a (unknown origin) at 0.19 uM relative to control
[12] = biological target: BDNF/NT-3 growth factors receptor (Homo sapiens) (UniProt Q16620); experiment: Inhibition of NTRK2 (unknown origin) at 0.164 uM relative to control
[13] = biological target: Protein kinase C alpha type (Homo sapiens) (UniProt P17252); experiment: Inhibition of PKC-alpha (unknown origin) at 0.164 uM relative to control
[14] = biological target: Death-associated protein kinase 3 (Homo sapiens) (UniProt O43293); experiment: Inhibition of ZIPK (unknown origin) at 0.164 uM relative to control
[15] = biological target: MAP kinase-interacting serine/threonine-protein kinase 1 (Homo sapiens) (UniProt Q9BUB5); experiment: Inhibition of MNK1 (unknown origin) at 0.164 uM relative to control
[16] = biological target: Dual specificity tyrosine-phosphorylation-regulated kinase 4 (Homo sapiens) (UniProt Q9NR20); experiment: Inhibition of DYRK4 (unknown origin) at 0.164 uM relative to control
[17] = biological target: Macrophage colony-stimulating factor 1 receptor (Homo sapiens) (UniProt P07333); experiment: Inhibition of FMS (unknown origin) at 0.164 uM relative to control
[18] = biological target: T2, Mitogen-activated protein kinase 12 (Homo sapiens) (UniProt P53778); experiment: Inhibition of p38-gamma (unknown origin) at 0.164 uM relative to control
T2 sequence (whole entry): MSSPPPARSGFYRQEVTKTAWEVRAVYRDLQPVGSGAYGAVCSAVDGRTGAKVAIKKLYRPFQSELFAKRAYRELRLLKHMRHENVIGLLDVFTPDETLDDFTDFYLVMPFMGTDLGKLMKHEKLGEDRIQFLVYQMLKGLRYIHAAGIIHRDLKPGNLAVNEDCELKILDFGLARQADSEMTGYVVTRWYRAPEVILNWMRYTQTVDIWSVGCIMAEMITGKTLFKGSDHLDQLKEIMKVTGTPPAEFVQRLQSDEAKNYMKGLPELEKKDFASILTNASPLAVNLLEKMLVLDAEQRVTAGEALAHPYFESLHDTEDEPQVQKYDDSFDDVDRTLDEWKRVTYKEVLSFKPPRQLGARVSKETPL

[19] = biological target: Dual specificity tyrosine-phosphorylation-regulated kinase 1B (Homo sapiens) (UniProt Q9Y463); experiment: Inhibition of DYRK1B (unknown origin) at 0.164 uM relative to control
[20] = biological target: Casein kinase I isoform gamma-2 (Homo sapiens) (UniProt P78368); experiment: Inhibition of CK1-gamma2 (unknown origin) at 0.164 uM relative to control
[21] = biological target: Ephrin type-A receptor 3 (Homo sapiens) (UniProt P29320); experiment: Inhibition of EPHA3 (unknown origin) at 0.164 uM relative to control
[22] = biological target: cAMP-dependent protein kinase catalytic subunit PRKX (Homo sapiens) (UniProt P51817); experiment: Inhibition of PRKX (unknown origin) at 0.164 uM relative to control
Mus musculus = experiment: Antiinflammatory activity in C57BL/6J mouse assessed as reduction in recombinant mouse IL-6 induced serum hepcidin level at 30 mg/kg, po pretreated for 30 mins followed by IL-6 challenge and measured after 4 hrs by LC-MS/MS analysis; format: functional, organism-based
Outline: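 Male C57BL/6J mice, 9 weeks old, were dosed orally at 30 mg/kg (0.5% methylcellulose suspension, n = 4) 30 min before intravenous mouse IL-6. Blood was taken 4 h after IL-6 and serum hepcidin concentration measured. The comparison was against a 0.5% MC vehicle group, with a saline group included, by t-test.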

For `Cc1n[nH]c(C)c1-c1ccc2c(NC(=O)c3ccc(N4CCN(C)CC4)cc3)n[nH]c2c1`, the inhibition [1] was -2.7% and the inhibition [2] was -1%.

Compound `Cc1[nH]nc(C2CC2)c1-c1ccc2c(-c3ccc(N4CCN(C)CC4)nc3)n[nH]c2c1` has an inhibition [3] of 1%, an inhibition [4] of 16.7% and an inhibition (Homo sapiens) of 5.7%. It also gave an inhibition [5] of 4.7%, an inhibition [6] of 2% and an inhibition [7] of 6.3%. The inhibition [8] was -1.3%, the inhibition [9] was 1.3% and the inhibition [10] was -3.7%. The inhibition [11] was 0.3%.

Compound `COC(=O)Nc1cc(-c2c(C3CC3)n[nH]c2C)cc2[nH]ncc12` has an inhibition [12] of 4%, an inhibition [13] of 1.3% and an inhibition [14] of -1%. The inhibition [15] was 3.3%, the inhibition [16] was 2.7% and the inhibition [17] was -0.7%. It also gave an inhibition [18] of 0.3%, an inhibition [19] of 0.3% and an inhibition [20] of 2.3%. The inhibition [21] was -6.7%, the inhibition [22] was -3.3% and the Activity (Mus musculus) was “Active”.
